Assay results as given in ChEMBL document CHEMBL4251674, “Bioactivity-Based Molecular Networking for the Discovery of Drug Leads in Natural Product Bioassay-Guided Fractionation” (J Nat Prod, 2018).
Calls of active or inactive are those of the source. No cut-off for these calls is given here.

Test system: not listed separately
Test: Selectivity index, ratio of CC50 for African green monkey Vero cells to EC50 for Chikungunya virus 899 infected in African green monkey Vero cells
Type: toxicity
Settings: read-out: Selectivity Index
Summary of the method: (§1)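 Cell-based CHIKV replication assay in Vero cells. EC50 is the concentration that reduces CHIKV replication by 50%. CC50 is the concentration that reduces natural growth of the host cells by 50%. […]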

Structure (SMILES) | selectivity ratio
CCC/C=C/C=C/C=C\C(=O)O[C@@H]1[C@@H](C)[C@]2(O)[C@@H]3C=C(C)C(=O)[C@H]3CC(CO)=C[C@H]2[C@@H]2C(C)(C)[C@]12OC(=O)C(C)C | 34
CC/C=C\C/C=C/C=C\C(=O)O[C@@H]1[C@@H](C)[C@]2(O)[C@@H]3C=C(C)C(=O)[C@H]3CC(CO)=C[C@H]2[C@@H]2C(C)(C)[C@]12OC(=O)C(C)C | 4
CCC/C=C/C=C\C(=O)O[C@@H]1[C@@H](C)[C@]2(O)[C@@H]3C=C(C)C(=O)[C@H]3CC(CO)=C[C@H]2[C@@H]2C(C)(C)[C@]12OC(=O)C(C)C | 41
CCCCC/C=C/C=C\C(=O)O[C@@H]1[C@@H](C)[C@]2(O)[C@@H]3C=C(C)C(=O)[C@H]3CC(CO)=C[C@H]2[C@@H]2C(C)(C)[C@]12OC(=O)C(C)C | 6

Test system: Chikungunya virus
Test: Antiviral activity against Chikungunya virus 899 infected in African green monkey Vero cells assessed as inhibition of virus-induced cytopathic effect after 6 to 7 days by MTS assay
Type: functional, organism-based
Settings: not given
Summary of the method: as §1

Structure (SMILES) | inhibition
C=C1[C@H](OC(=O)c2ccccc2)[C@@H](OC(C)=O)[C@@H](OC(C)=O)C(C)(C)/C=C/[C@H](C)C(=O)[C@@]2(O)C[C@H](C)[C@H](OC(C)=O)[C@@H]2[C@H]1OCC(C)C | inactive
C=C1[C@H](OC(=O)c2ccccc2)[C@@H](OC(C)=O)[C@@H](OC(C)=O)C(C)(C)/C=C/[C@H](C)C(=O)[C@@]2(O)C[C@@](C)(OC(C)=O)[C@H](OC(C)=O)[C@@H]2[C@H]1OCC(C)C | inactive
C=C1[C@H](OC(=O)c2ccccc2)[C@@H](OC(C)=O)[C@@H](OC(=O)c2cccnc2)C(C)(C)/C=C/[C@H](C)C(=O)[C@@]2(OC(C)=O)C[C@@](C)(OC(=O)c3cccnc3)[C@H](OC(C)=O)[C@@H]2[C@H]1OC(C)=O | inactive
C=C1[C@H](OC(=O)c2ccccc2)[C@@H](OC(C)=O)[C@@H](OC(=O)c2cccnc2)C(C)(C)/C=C/[C@H](C)C(=O)[C@@]2(O)C[C@@](C)(OC(=O)c3cccnc3)[C@H](OC(C)=O)[C@@H]2[C@H]1OCC(C)C | inactive
C=C1[C@H](O)[C@H]2[C@@H](OC(=O)c3ccccc3)[C@](C)(O)C[C@]2(O)C(=O)[C@@H](C)/C=C/C(C)(C)[C@H](OC(C)=O)[C@H](OC(C)=O)[C@H]1OC(=O)c1ccccc1 | inactive
C=C1[C@H](OCC(C)C)[C@@H](OC(C)=O)[C@@H](OC(C)=O)C(C)(C)/C=C/[C@H](C)C(=O)[C@@]2(O)C[C@@](C)(OC(C)=O)[C@H](OC(=O)c3ccccc3)[C@@H]2[C@H]1OCC(C)C | inactive
C=C1[C@H](OC(=O)c2ccccc2)[C@@H](OC(C)=O)[C@@H](OC(C)=O)C(C)(C)/C=C/[C@H](C)C(=O)[C@@]2(O)C[C@@](C)(OC(C)=O)[C@H](O)[C@@H]2[C@H]1OCC(C)C | inactive
C=C1[C@H](OCC(C)C)[C@@H](OC(C)=O)[C@@H](OC(=O)c2cccnc2)C(C)(C)/C=C/[C@H](C)C(=O)[C@@]2(OC(C)=O)C[C@@](C)(OC(=O)c3cccnc3)[C@H](OC(C)=O)[C@@H]2[C@H]1OC(C)=O | inactive
CC(=O)O[C@H]1[C@@H](OC(C)=O)C(C)(C)/C=C/[C@@](C)(O)C(=O)[C@@]2(OC(C)=O)C[C@@](C)(OC(C)=O)[C@H](OC(C)=O)[C@@H]2[C@H]2OC(=O)CC[C@@]2(OC(C)=O)[C@@H]1OCC(C)C | inactive
C=C1[C@H](OC(=O)c2ccccc2)[C@@H](OC(C)=O)[C@@H](OC(C)=O)C(C)(C)/C=C/[C@H](C)C(=O)[C@@]2(O)C[C@@](C)(OC(C)=O)[C@H](O)[C@@H]2[C@H]1OC(=O)c1ccccc1 | inactive
C=C1[C@H](OC(=O)c2ccccc2)[C@@H](O)[C@@H](OC(C)=O)C(C)(C)/C=C/[C@H](C)C(=O)[C@@]2(O)C[C@@](C)(OC(C)=O)[C@H](O)[C@@H]2[C@H]1OC(=O)c1ccccc1 | inactive
C=C1[C@H](OC(=O)c2ccccc2)[C@@H](OC(C)=O)[C@@H](OC(C)=O)C(C)(C)/C=C/[C@H](C)C(=O)[C@@]2(O)C[C@@](C)(OC(C)=O)[C@H](OCC(C)C)[C@@H]2[C@H]1OCC(C)C | inactive
CC(=O)O[C@H]1[C@@H](OC(C)=O)C(C)(C)/C=C/[C@@](C)(O)C(=O)[C@@]2(O)C[C@@](C)(OC(C)=O)[C@H](OC(C)=O)[C@@H]2[C@H]2OC(=O)CC[C@@]2(OC(C)=O)[C@@H]1OCC(C)C | inactive
CC(=O)O[C@H]1[C@@H](OC(C)=O)C(C)(C)/C=C/[C@@](C)(O)C(=O)[C@@]2(O)C[C@@](C)(OC(C)=O)[C@H](OC(C)=O)[C@@H]2[C@H]2OC(=O)CC[C@@]2(OCC(C)C)[C@@H]1OCC(C)C | inactive
C=C1[C@H](OCC(C)C)[C@@H](OC(C)=O)[C@@H](OC(C)=O)C(C)(C)/C=C/[C@H](C)C(=O)[C@@]2(O)C[C@@](C)(OC(C)=O)[C@H](OC(=O)COC(=O)c3ccccc3)[C@@H]2[C@H]1OC(C)=O | inactive
CC(=O)O[C@H]1[C@@H](OC(C)=O)C(C)(C)/C=C/[C@H](C)C(=O)[C@@]2(OC(C)=O)C[C@@](C)(OC(C)=O)[C@H](O)[C@@H]2[C@H]2OC(=O)CC[C@@]2(OC(C)=O)[C@@H]1OCC(C)C | inactive
C=C1[C@H](OC(=O)c2ccccc2)[C@@H](OC(C)=O)[C@@H](OC(C)=O)C(C)(C)/C=C/[C@H](C)C(=O)[C@@]2(O)C[C@@](C)(O)[C@H](OC(C)=O)[C@@H]2[C@H]1OCC(C)C | inactive
C=C1[C@H](OC(=O)c2ccccc2)[C@@H](OC(C)=O)[C@@H](OC(=O)c2cccnc2)C(C)(C)/C=C/[C@H](C)C(=O)[C@@]2(O)C[C@@](C)(OC(=O)c3cccnc3)[C@H](OC(C)=O)[C@@H]2[C@H]1OC(C)=O | inactive

Same assay, conditions: Chikungunya virus, 899, Vero

Structure (SMILES) | EC50 [nM]
CCC/C=C/C=C/C=C\C(=O)O[C@@H]1[C@@H](C)[C@]2(O)[C@@H]3C=C(C)C(=O)[C@H]3CC(CO)=C[C@H]2[C@@H]2C(C)(C)[C@]12OC(=O)C(C)C | 400
CC/C=C\C/C=C/C=C\C(=O)O[C@@H]1[C@@H](C)[C@]2(O)[C@@H]3C=C(C)C(=O)[C@H]3CC(CO)=C[C@H]2[C@@H]2C(C)(C)[C@]12OC(=O)C(C)C | 12600
CCC/C=C/C=C\C(=O)O[C@@H]1[C@@H](C)[C@]2(O)[C@@H]3C=C(C)C(=O)[C@H]3CC(CO)=C[C@H]2[C@@H]2C(C)(C)[C@]12OC(=O)C(C)C | 600
CCCCC/C=C/C=C\C(=O)O[C@@H]1[C@@H](C)[C@]2(O)[C@@H]3C=C(C)C(=O)[C@H]3CC(CO)=C[C@H]2[C@@H]2C(C)(C)[C@]12OC(=O)C(C)C | 900
